The list is not random: actives were taken first. Their share in the collection is about 2.7%.
PAFAH1B3 inh = PAFAH1B3 (human) inhibition; AID 492972; Q15102; 0.28% of 340,000 active; recombinant PAFAH1B3, FP-rhodamine probe, fluorescence polarization; inhibition, % at 3.39 µM;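 active = inhibition above the screen-wide average of all tested compounds plus 3 SD, cut at about 25% in these data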;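 also: 0% = enzyme with DMSO only and 100% = wells lacking PAFAH1B3 protein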
Target sequence (Q15102 whole entry, looked up): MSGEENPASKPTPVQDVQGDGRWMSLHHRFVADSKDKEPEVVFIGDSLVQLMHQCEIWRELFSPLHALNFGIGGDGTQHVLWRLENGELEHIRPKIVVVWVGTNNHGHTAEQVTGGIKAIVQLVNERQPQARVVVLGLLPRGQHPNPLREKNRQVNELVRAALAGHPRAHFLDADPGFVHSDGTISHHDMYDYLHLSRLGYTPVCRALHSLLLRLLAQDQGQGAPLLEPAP
ASAP1 inh = ASAP1 ArfGAP inhibition. ASAP1-stimulated ARF1 GTP hydrolysis, GDP FP detection. 0.19% of 360,000 active. inhibition, % at 16.5 µM. Q9ULH1; in the data active = inhibition above about 25%;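 also: 0% = vehicle with enzyme and substrate and 100% = no enzyme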
PAFAH1B2 inh = inhibitors of human PAFAH1B2; P68402; recombinant PAFAH1B2, FP-rhodamine activity probe, fluorescence polarization; inhibition, % at 3.39 µM; 1.2% of 340,000 active; AID 492953;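 active = inhibition above the mean of all tested compounds plus 3 SD, cut at about 24% in these data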;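 also: 0% = enzyme with DMSO and 100% = wells lacking PAFAH1B2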
ARFGAP1 inh = inhibitors of rat ARFGAP1; Arfgap1-stimulated ARF1 GTP hydrolysis, GDP FP detection; inhibition, % at 16.5 µM; 0.26% of 360,000 active;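 active = inhibition above a per-plate limit, mean inhibition of low control wells plus 3 SD, cut at about 25% in these data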;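 also: 0% = DMSO wells with enzyme and 100% = wells lacking Arfgap1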
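System: truncated rat Arfgap1 GAP domain / Medium: HEPES-based buffer, pH 7.5 / Also added: N-terminally truncated human ARF1-GTP substrate / Incubation: enzyme reaction 120 min at 25 °C after 20 min preincubation / Measured by: FP of antibody-bound GDP Alexa 633 tracer, ex 620/em 688 nm / Replicates: singlicate, each compound tested once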
pPAFAH FP inh = inhibitors of human plasma PAF acetylhydrolase (pPAFAH). Q13093. recombinant pPAFAH, FP-rhodamine probe fluorescence polarization. inhibition, % at 3.39 µM. 1.5% of 330,000 active. AID 463082;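 active = inhibition above the mean inhibition across the screen plus 3 SD, cut at about 25% in these data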;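 also: inhibitors block binding of the rhodamine activity-based probe so polarization drops; 0% = enzyme with DMSO and 100% = wells lacking pPAFAH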
Target sequence (Q13093 whole entry, looked up): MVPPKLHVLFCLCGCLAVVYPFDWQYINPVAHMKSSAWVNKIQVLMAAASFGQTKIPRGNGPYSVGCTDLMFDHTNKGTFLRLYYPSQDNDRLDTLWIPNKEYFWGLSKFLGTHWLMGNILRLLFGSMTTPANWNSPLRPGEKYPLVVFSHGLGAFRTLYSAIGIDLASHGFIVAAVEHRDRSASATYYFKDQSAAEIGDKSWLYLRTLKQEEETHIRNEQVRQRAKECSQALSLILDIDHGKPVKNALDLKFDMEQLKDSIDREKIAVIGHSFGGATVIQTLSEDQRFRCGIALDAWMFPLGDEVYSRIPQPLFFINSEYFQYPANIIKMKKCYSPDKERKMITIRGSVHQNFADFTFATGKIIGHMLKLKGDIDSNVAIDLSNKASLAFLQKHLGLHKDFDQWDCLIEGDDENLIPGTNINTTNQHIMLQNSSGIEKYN
PAFAH2 FP inh = inhibitors of human PAFAH2. Q99487. recombinant PAFAH2, FP-rhodamine activity probe, fluorescence polarization. inhibition, % at 3.39 µM. 0.99% of 340,000 active;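 active = inhibition above the mean over all tested compounds plus 3 SD, cut at about 30% in these data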;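 also: inhibitors block probe labeling of enzyme so polarization drops; 0% = enzyme with DMSO and 100% = wells lacking PAFAH2 protein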
pPAFAH confirm = confirmation of human plasma PAF acetylhydrolase (pPAFAH) inhibitors; shares compounds with pPAFAH FP inh; recombinant pPAFAH, FP-Rh probe fluorescence polarization; inhibition, % at 3.39 µM; 72% of 2,300 active; AID 463230;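 active = mean inhibition of the triplicate above the hit cutoff set for the earlier primary screen, cut at about 25% in these data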;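 also: 0% = enzyme with DMSO and 100% = wells lacking pPAFAH enzyme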
PAFAH2 confirm = confirmation of human PAFAH2 inhibitors; shares compounds with PAFAH2 FP inh; recombinant PAFAH2, FP-rhodamine activity probe, fluorescence polarization; inhibition, % at 3.39 µM; 65% of 2,300 active;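 active = mean inhibition over three repeats above a set limit taken from the earlier primary screen, cut at about 30% in these data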;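 also: inhibitor blocks binding of rhodamine activity probe so polarization falls; 0% = enzyme with DMSO and 100% = wells lacking PAFAH2 protein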
The depositor's hits bear a star; x = not tested or not shown.

SMILES	PAFAH1B3 inh	ASAP1 inh	PAFAH1B2 inh	ARFGAP1 inh	pPAFAH FP inh	PAFAH2 FP inh	pPAFAH confirm	others
COc1ccc(/C=C2\C(=O)NC(=S)N(C)C2=O)cc1C	4	-7	3	-17	0	35*	x	PAFAH2 confirm=0
N#Cc1ccccc1Cn1cc(C(=O)c2ccccc2F)c2ccccc21	5	-4	-6	11	72*	-2	79*
O=C(NC1CCCCC1)N1Cc2cc(Br)ccc2-n2nncc2C1	x	3	x	-2	x	x	x
O=[N+]([O-])c1ccc(O)c([N+](=O)[O-])c1	8	4	7	3	2	1	x
COc1cccc(CC(=O)N(C)C2CCCN(Cc3ccccc3F)C2)c1 (centres undefined)	11	2	3	5	-7	2	x
CSCCC(N=Cc1c(O)n(-c2ccc(Cl)cc2)c(=O)[nH]c1=O)C(=O)OC(C)(C)C (centres undefined)	4	-6	4	4	-2	-3	x
Cc1ccsc1/C=C1\C(=O)NC(=S)N(C)C1=O	0	1	3	3	3	1	x
COc1ccc(-n2c(/C=C/c3ccc(O)c(O)c3)nc3ccccc3c2=O)cc1	4	10	-2	13	37*	5	46*
Cc1ccc(CS(=O)(=O)Cc2ccc(C(=O)N3CCC4(CC3)OCCO4)o2)cc1	2	3	3	-5	40*	12	32*
CC(C)NC(=O)Cn1cc(C(=O)c2ccccc2F)c2ccccc21	-6	2	1	-2	0	-9	x
Cc1ccc(OCC(=O)NCCN2CCN(C(=O)COc3ccc(C)cc3)CC2)cc1	7	1	3	-4	6	-3	x
COc1ccc(OC)c(N2C(=O)NC(=O)/C(=C/c3ccc([N+](=O)[O-])s3)C2=O)c1	69*	-8	55*	-12	62*	66*	58*
O=[N+]([O-])c1cc(O)c(O)c([N+](=O)[O-])c1	16	9	16	9	37*	37*	70*
Cc1cc(/C=C2\C(=O)NC(=O)N(c3ccc(Cl)cc3)C2=O)c(C)n1-c1sc2c(c1C#N)CCCC2	4	-7	3	-10	13	33*	x	PAFAH2 confirm=18
O=C(O)C1C(C(=O)O)C2(Cl)C(Cl)=C(Cl)C1(Cl)C2(Cl)Cl (centres undefined)	4	-18	6	8	-2	28	x
O=C(c1cccs1)c1cn(Cc2ccccc2Cl)c2ccccc12	-6	-3	-5	-3	71*	-9	71*
COc1cc(/C=C/c2nc3ccccc3c(=O)n2-c2ccc(O)cc2)ccc1O	6	18	6	4	6	3	x
CCC(C)N1C(=O)/C(=C\c2cc3c4c(c2)CCCN4CCC3)C(=O)NC1=S (centres undefined)	-5	3	11	-6	3	36*	x	PAFAH2 confirm=20
COc1ccc2nc3oc(C(=O)N4CCC5(CC4)OCCO5)cc3cc2c1	7	-6	2	5	44*	4	36*
CCC(C)N1C(=O)/C(=C\c2ccc(N3CCCCCC3)cc2)C(=O)NC1=S (centres undefined)	-28	-7	-9	6	4	0	x
COc1ccc(Nc2ncc(C(=O)N3CCC4(CC3)OCCO4)c3ccccc23)cc1	-2	-6	0	-10	4	-1	x
O=C(COC(=O)Cc1ccccc1)Nc1cc(S(=O)(=O)N2CCOCC2)ccc1N1CCCC1	2	-4	4	10	39*	9	39*
O=C1NCN(c2ccccc2)C12CCN(C(c1ccccc1)c1nnnn1Cc1ccccc1)CC2 (centres undefined)	x	3	x	-22	x	x	x
O=C(N/N=C/c1c(O)n(CCC2=CCCCC2)c(=S)[nH]c1=O)c1ccccc1	15	-11	29*	3	52*	-1	42*
N#Cc1ccccc1Cn1cc(C(=O)c2cccs2)c2ccccc21	2	-5	-3	4	72*	-4	75*
SMILES	PAFAH1B3 inh	ASAP1 inh	PAFAH1B2 inh	ARFGAP1 inh	pPAFAH FP inh	PAFAH2 FP inh	pPAFAH confirm	others
COc1cc2c(cc1OC)CN(c1ccc([N+](=O)[O-])c(C(F)(F)F)c1)CC2	7	13	3	15	15	5	x
O=C(N/N=C/c1c(O)n(CCC2=CCCCC2)c(=O)[nH]c1=O)c1ccccc1	4	-15	12	-6	10	9	x
Cc1ccc(S(=O)(=O)Cc2ccc(C(=O)N3CCC4(CC3)OCCO4)o2)cc1	5	10	5	3	0	11	x
Cc1cc(/C=C2\C(=O)NC(=O)N(Cc3ccccc3Cl)C2=O)c(C)n1-c1ccc(C(=O)O)cc1	-1	10	5	7	11	34*	x	PAFAH2 confirm=24
Oc1c(Cl)cccc1Cc1cc(Cl)cc(Cl)c1O	6	-6	5	6	x	37*	x	PAFAH2 confirm=25
Cc1ccc(-c2cc(-c3ccccc3)cc(-c3ccccc3)[n+]2-c2ccc(C(=O)O)cc2)cc1	6	-1	9	6	38*	10	0
c1ccc2c(CCNC3=NCCC3)c[nH]c2c1	-4	0	3	-9	-7	6	x
CCOC(=O)[C@]12Cc3cc(C)ccc3[C@H]1N(C1CCCCC1)C(=O)c1ccccc12	x	-2	x	-10	x	x	x
CC(C)N1CCN(Cc2cccc([N+](=O)[O-])c2)CC1	5	10	9	6	6	117*	x	PAFAH2 confirm=5
CNc1ccc2oc(C[C@H]3O[C@@]4(CC[C@H]3C)O[C@H]([C@H](C)C(=O)c3ccc[nH]3)[C@H](C)C[C@H]4C)nc2c1C(=O)O	10	-5	4	10	38*	-1	8
CC[C@H](C)/C=C(C)/C=C/C1=CC2=C(Cl)C(=O)[C@@](C)(OC(C)=O)C(=O)C2=CO1	12	x	16	x	79*	45*	79*
C=CCOC(=O)C1C(C(=O)O)C2(Cl)C(Cl)=C(Cl)C1(Cl)C2(Cl)Cl (centres undefined)	8	6	21	-9	x	31*	x	PAFAH2 confirm=21
COc1cccc(C2(C#N)CCN(C)CC2)c1	-4	0	-2	-10	2	1	x
Cc1ccc(S(=O)(=O)N(C)N=O)cc1	1	2	-4	-3	2	2	x
COc1cc(/C=C2\C(=O)NC(=O)N(c3ccccc3)C2=O)c([N+](=O)[O-])cc1OC	5	-1	3	0	x	7	x
CN1CCN(c2ccc(N)cc2Cl)CC1	x	1	x	-3	5	x	x
C[C@]12CCC(=O)C[C@H]1CC[C@@H]1[C@@H]2CC[C@]2(C)[C@@H](O)CC[C@@H]12	x	x	x	x	-9	x	x
